High-throughput results (PubChem BioAssay)
Rows were chosen to be rich in hits. Some 1.2% of all compounds tested hit in one or more screens of this group.
CSN inh: inhibitors of CSN-mediated cullin deneddylation, primary screen, biochemical, fluorescence polarization, uHTS; Purified CSN, SCF-Nedd8-OG deneddylation; inhibition, % at 12.5 µM; 0.38% of 360,000 active; AID 651999, 2013;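 active means pattern-corrected inhibition above about 35%, with an unprinted fluorescence ratio check between 0.5 and 1.5, limit read from the data, passing the limit was not always enough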;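 further: 0% = enzyme with substrate and 100% = substrate without enzyme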
Target sequence (Q92905 whole entry, looked up, one chain of several): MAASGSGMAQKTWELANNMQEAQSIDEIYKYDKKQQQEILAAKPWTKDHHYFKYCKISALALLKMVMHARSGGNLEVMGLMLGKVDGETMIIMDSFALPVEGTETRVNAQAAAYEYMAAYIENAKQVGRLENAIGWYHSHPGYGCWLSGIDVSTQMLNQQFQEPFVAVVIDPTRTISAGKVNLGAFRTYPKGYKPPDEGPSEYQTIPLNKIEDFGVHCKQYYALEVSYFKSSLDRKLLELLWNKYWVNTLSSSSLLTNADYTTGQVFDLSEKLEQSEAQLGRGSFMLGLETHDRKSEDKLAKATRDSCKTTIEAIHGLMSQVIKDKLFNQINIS
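Assay system: Purified human Csn5 enzyme expressed in HEK293T cells | Amount: Enzyme 0.24 nM | Measured by: Fluorescence polarization readout | Medium: Tris/NaCl/DTT buffer, pH 7.5 | Compound dosing: One concentration, 12.5 µM, 0.25% DMSO | Times: 90 min incubation of compound, enzyme and substrate at room temperature | Control set: no-enzyme wells high, enzyme-with-substrate wells low | Read-out: % inhibition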
TPT1 inhibitor: Candida albicans TPT1 enzyme inhibitors, primary screen, biochemical, fluorescence polarization | 0.81% of 300,000 active | AID 1962, 2009 | inhibition, % at 5 µM | recombinant caTPT1, FP RNA substrate dephosphorylation;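 active means inhibition above the mean of all tested compounds plus 3 SD, set per screening campaign, cut at about 24% in these data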;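 further: plate controls were DMSO alone for no effect and ferristatin control at 100 nM for full effect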
HNF4A DNA FP: change in binding of human HNF4A to DNA, primary screen, biochemical, fluorescence polarization, FITC-DNA; 1 h; activity change, % at 10 µM; 0.3% of 360,000 active; AID 1224865, 2016; in the data active means activity change above about 30%, passing the limit was not always enough
Rtt109 Vps75: inhibitors of C. albicans Rtt109/Vps75 HAT, primary screen, biochemical, ThioGlo CoA-SH fluorescence, plate reader. purified Rtt109/Vps75, 4 h. AID 540336, 2011. Histone acetyltransferase RTT109 (Candida albicans (strain SC5314 / ATCC MYA-2876)), …. inhibition, % at 34.9 µM. 0.16% of 330,000 active;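 active means inhibition of at least 50% in every replicate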
Target sequence (Q5AAJ8 whole entry, looked up): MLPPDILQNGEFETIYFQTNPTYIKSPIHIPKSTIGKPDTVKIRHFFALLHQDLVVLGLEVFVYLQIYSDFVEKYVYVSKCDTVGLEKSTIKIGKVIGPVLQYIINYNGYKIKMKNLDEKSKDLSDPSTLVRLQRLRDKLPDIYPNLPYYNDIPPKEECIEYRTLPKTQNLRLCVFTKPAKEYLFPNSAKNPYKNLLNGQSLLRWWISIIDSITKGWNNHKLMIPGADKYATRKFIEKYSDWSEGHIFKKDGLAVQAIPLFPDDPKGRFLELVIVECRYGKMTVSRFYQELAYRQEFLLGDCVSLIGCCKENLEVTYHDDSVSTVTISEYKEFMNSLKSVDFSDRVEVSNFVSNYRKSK
Numbers without * were called inactive; ? = inconclusive; . = no result given; + = active, no number; ! = not active in a repeat.

SMILES | CSN inh | TPT1 inhibitor | HNF4A DNA FP | Rtt109 Vps75
CN1CCc2cccc3c2[C@@H]1Cc1ccc(O)c(O)c1-3 | -5.4 | -7.3 | 4.3 | 60.1*
COc1cc(C2c3sc(=O)[nH]c3SC3C(=O)N(c4ccc(Br)cc4)C(=O)C32)ccc1O (centres undefined) | 1.2 | -0.5 | -0.9 | 17.0
O=C1CC(N2C(=O)/C(=C/C=C/c3ccccc3)SC2=S)C(=O)N1c1ccccc1 (centres undefined) | 3.1 | 78.0* | 18.9 | -9.6
Cc1ccccc1-n1sc2cc(F)ccc2c1=O | -5.6 | -1.5 | 5.4 | 101.8*
Cc1ccc(OCC(=O)OCC(=O)N2c3ccccc3CC2C)cc1C (centres undefined) | -3.8 | . | -3.2 | 3.5
Nc1cc2nsnc2cc1Br | 38.5* | -14.1 | -30.2 | -3.2
Cn1c(=O)c2[nH]c(NN=Cc3cccc(Br)c3)nc2n(C)c1=O | 1.2 | . | 4.8 | 5.1
Cc1cc(C)c(C(=O)OCC(=O)Nc2cccc(S(=O)(=O)N3CCCCC3)c2)c(C)c1 | + | 2.0 | -3.9 | 12.2
Cc1cc(C)n(CC(=O)Nc2ccc3c(c2)OCO3)c(=O)c1C#N | 0.7 | -2.2 | -6.2 | -0.6
Cc1cc(CN2C(=O)c3ccccc3C2=O)no1 | -2.7 | -2.8 | 3.8 | 57.5*
CCOC(=O)C(=O)C1=CN(Cc2ccccc2)C=C(C#N)C1 | -4.3 | -9.3 | -1.1 | -1.7
CC[N+]1(C)CCC(O)(/C=C/c2ccccc2)C(C(=O)/C=C/c2ccccc2)C1 (centres undefined) | 9.0 | . | 1.9 | 2.3
COc1ccc(C(=O)COC(=O)CNC(=O)c2ccccc2)cc1F | 0.0 | . | 4.7 | -21.8
CC(C)CCNC(=O)C1CCN(S(=O)(=O)c2ccc3c(c2)CC(C)N3C(=O)C2CCC2)CC1 (centres undefined) | 1.4 | -0.1 | 5.2 | 93.7*
CCOc1ccc(S(=O)(=O)NCCC(=O)NCC(c2ccco2)N2CCCCC2)cc1 (centres undefined) | -2.5 | . | 0.9 | 2.3
Cc1ccc(NC(=O)C2CCCN2C(=O)Oc2ccccc2)cc1 (centres undefined) | -0.9 | 0.5 | -1.1 | 1.7
O=C(COC(=O)c1ccccc1Cl)Nc1cccc(S(=O)(=O)N2CCCCC2)c1 | -5.0 | . | -2.3 | .
COC(=O)c1ccc(C)c(NC(=O)CCSc2ccc(Cl)cc2)c1 | 5.4 | -3.6 | 94.9* | 10.1
CC(C)CCNc1nnnc2c1sc1nc(N3CCOCC3)c3c(c12)CC(C)(C)SC3 | 60.3* | 3.2 | -1.0 | -0.4
CCN(CC)c1ccc(C(=O)NNC(=O)Cn2c(=O)cnc3ccccc32)cc1 | -2.8 | . | -0.7 | .
Cc1cccc(N2CCN(C(=O)Cn3sc4nc(C)cc(C)c4c3=O)CC2C)c1 (centres undefined) | 7.0 | 24.9* | 5.1 | 158.9*
CN(Cc1ccccc1)C(=O)c1ccccc1N(C)S(=O)(=O)c1ccccc1 | -0.1 | . | -0.1 | -4.8
C(C#CCCCCCCCCC[n+]1ccccc1)#CCCCCCCCCC[n+]1ccccc1 | 35.3*! | -4.4 | 77.3* | ?
CC1(C)N=C(N)N=C(N)N1c1ccc(OCC(=O)Nc2ccccc2)c(Cl)c1 | 2.6 | . | 1.3 | .
CC(=O)COc1ccc2cc(-c3ccccc3)c(=O)oc2c1 | -2.1 | 1.3 | 1.0 | -1.1
SMILES | CSN inh | TPT1 inhibitor | HNF4A DNA FP | Rtt109 Vps75
CC(=O)Oc1ccc(C(=O)Nc2cccc(C(=O)c3cccc(NC(=O)c4ccc(OC(C)=O)cc4)c3)c2)cc1 | 108.3* | -0.2 | 12.3 | -0.6
CCOC(=O)C1=C(O)/C(=C\c2ccc(CNC(=O)C(=O)Nc3ccccc3)o2)N=C1C | 41.1* | 5.1 | 1.1 | -8.3
COc1ccc(N2C(S)=C(C#N)C(=O)NC2c2ccco2)cc1 (centres undefined) | -11.2 | 0.0 | -0.8 | 62.7*
Cc1nc(CC(C)C)cc(C(=O)N2CCCC(CNS(=O)(=O)c3cccs3)C2)n1 (centres undefined) | 0.0 | -4.2 | 3.1 | 60.5*
CC1(CO)CCCC1NCCNC1CCCC1(C)CO (centres undefined) | 0.8 | . | 8.2 | .
CC(C)(C)C(=O)/C=c1\s/c(=C\c2ccc(-c3ccc([N+](=O)[O-])cc3)o2)c(=O)n1CC(=O)NC(N)=O | -103.6 | 104.4* | 96.1 | -1.1
COc1ccc(-c2ccc3c(c2)S(=O)(=O)c2cccc(C(=O)NCCOc4ccccc4Cl)c2C3=O)cc1OC | 65.0* | . | -17.0 | 10.0
CCCCC1CCC(C(=O)Nc2ccc(N3CCOCC3)cc2N2CCOCC2)CC1 (centres undefined) | -3.0 | . | 2.4 | 5.7
N#CCSc1ccccc1NC(=O)CN1C(=O)C2CC=CCC2C1=O (centres undefined) | 13.4 | . | 5.0 | -2.9
CCN(CC)C(=O)C1=C(C)N(Cc2ccc(OC)cc2)C(=O)C(CC(=O)NCCc2ccccn2)C1 (centres undefined) | 85.3* | . | 0.7 | .
O=c1c2cc(F)ccc2sn1-c1ccccc1 | -0.1 | . | 3.0 | 132.3*
COc1cc(NC(=O)c2cc(C)no2)cc(OC)c1OC | -2.5 | 0.5 | -1.7 | -1.8
CCOC(=O)c1c(C)[nH]c(O)c1C=Nc1ccc(Cl)cc1 | -3.6 | -0.2 | 16.9 | 2.8
CC(C)c1ccc(Nc2n[nH]c(=S)s2)cc1 | -1.2 | . | 0.3 | .
CC1(C)Cc2c(C#N)c(NCCCO)nc(-c3ccccc3)c2CO1 | 0.2 | -4.8 | 27.7* | -14.8
CCOc1cc(C(=O)N2CCCN(C)CC2)cc(OCC)c1OCC | 1.4 | 1.3 | -1.3 | 4.4
Cc1cccc(N2CCN(C(=O)Cn3nc(C)n4cccc4c3=O)CC2C)c1 (centres undefined) | 3.5 | -1.8 | -2.3 | -4.9
C=CC1=C(C(=O)O)N2C(=O)C(NC(=O)Cc3ccccc3)C2SC1 (centres undefined) | 54.3* | 2.8 | -56.0 | 14.1
CCn1c(CNC(=O)COc2ccc(C(C)C)cc2)nnc1SCC(=O)NC1CCCCC1C (centres undefined) | 70.0* | -3.1 | 2.7 | 2.0
O=C1NC(=O)/C(=C\c2ccc(Cl)nc2)S1 | -3.1 | -1.4 | 0.7 | -4.0
COc1ccccc1N1CCN(S(=O)(=O)c2ccc(NC(C)=O)cc2)CC1 | 2.6 | -5.4 | -2.8 | -6.1
CCN(CC)c1nc2c(c(=O)[nH]c(=O)n2C)n1CCOc1ccccc1 | 1.7 | 3.3 | 1.4 | 58.3*
O=C(NCc1ccco1)c1cccc2c1C(=O)c1ccc(/C=C/c3ccccc3)cc1S2(=O)=O | 55.4* | . | -18.5 | 0.9
COC(=O)c1c(C)[nH]c(O)c1C=Nc1ccc(Oc2ccccc2)cc1 | 89.6* | 1.9 | 17.2 | .
CCC(C(=O)Nc1ccc(C(=O)O)cc1NC(=O)C(CC)c1ccccc1)c1ccccc1 (centres undefined) | 2.7 | -0.5 | 1.7 | 1.3
Cc1noc(C)c1S(=O)(=O)NC(=O)C1(C)CCN1C(=O)CC(c1ccccc1)c1ccccc1 (centres undefined) | -0.9 | . | 3.0 | .
